Reference: ChEMBL document CHEMBL1156744, “Anti-tumoral activity of imidazoquines, a new class of antimalarials derived from primaquine” (Bioorg Med Chem Lett, 2009)

Columns and labels:
Type in all cases: functional, cell-based
HT-29 = assay: Antitumor activity against human HT-29 cells after 48 hours hrs by SRB assay; details: HT-29, 48 h
How it was run: (§1)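 Seeded cells were exposed to each compound across a broad concentration range for 48 h. Growth was read by sulforhodamine B staining, compared against untreated control. Values are mean ± SEM, n = 3–6.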

Caco-2 = assay: Antitumor activity against human Caco-2 cells after 48 hours hrs by SRB assay; details: Caco-2, 48 h; how it was run: as §1
MCF7 = assay: Antitumor activity against human MCF7 cells after 48 hours hrs by SRB assay; details: MCF7, 48 h; how it was run: as §1

Row | SMILES | IC50 (HT-29) [µM] | IC50 (Caco-2) [µM] | IC50 (MCF7) [µM]
1 | COc1cc(NC(C)CCCNC(C)=O)c2ncccc2c1 (stereo unspecified) | > 100 | 46 | 57.3
2 | COc1cc(N)c2ncccc2c1 | > 100 | > 100 | 86.5
3 | COc1cc(NC(C)CCCN2C(=O)[C@H](C)NC2(C)C)c2ncccc2c1 (stereo partly specified) | > 100 | 71 | 42.3
4 | COc1cc(NC(C)CCCN2C(=O)CN(C(=O)[C@H](C)N)C2(C)C)c2ncccc2c1 (stereo partly specified) | 46.3 | > 100 | 20
5 | COc1cc(NC(C)CCCNC(=O)CNC(=O)[C@H](C)N)c2ncccc2c1 (stereo partly specified) | 92.3 | > 100 | 21.3
6 | COc1cc(NC(C)CCCNC(=O)C2CCCN2C(=O)[C@@H](C)N)c2ncccc2c1 (stereo partly specified) | > 100 | 64 | 15
7 | COc1cc(NC(C)CCCNC(=O)CN2C(=O)[C@H](C)NC23CCCCC3)c2ncccc2c1 (stereo partly specified) | > 100 | 74.7 | 27
8 | COc1cc(NC(C)CCCNC(=O)CN2C(=O)[C@H](C)NC2(C)C)c2ncccc2c1 (stereo partly specified) | > 100 | 58 | 38.3
9 | FC(F)(F)c1ccc2c(Cl)ccnc2c1 | > 100 | 52.3 | 63
10 | COc1cc(NC(C)CCCN2C(=O)CN(C(C)=O)C2(C)C)c2ncccc2c1 (stereo unspecified) | > 100 | 60 | > 100
11 | O=C(O)c1cc2ccccc2nc1Cl | > 100 | 81 | > 100
12 | COc1cc(NC(C)CCCN)c2ncccc2c1 (stereo unspecified) [PRIMAQUINE] | 69.7 | 48 | 6.9
